Most compounds without a hit are left out; they make up all but 4.5% or so of the library.
OX1R antag-1 – blocks the human orexin 1 receptor; O43613; OX1R-expressing cells, FRET antagonist read-out; inhibition, % at 6.6 µM; 330,000 compounds, 1.8% hits; in the data active = inhibition mostly above about 38%, no sharp cut-off; inactive = mostly below about 40%;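 also: 0% = agonist challenge alone and 100% = reference antagonist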
TAAR1 antagonist – antagonists of human TAAR1 | Q96RJ0 | CHO RD-HGA16 TAAR1, Fluo-8 calcium fluorescence, antagonist | inhibition, % at 3 µM | 360,000 compounds, 1.5% hits;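 active = inhibition above a per-plate cutoff, the mean inhibition of test compounds on that plate plus 3 SD, cut at about 49% in these data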;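 also: 0% = DMSO plus EC80 beta-PEA response and 100% = DMSO alone without agonist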
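System: RD-HGA16 CHO cells with stable hTAAR1 and Gα16 | Probe or stimulus: EC80 β-phenethylamine stimulus | Dosing: 3 µM, single point | Times: Dye loading 75 min at 37 °C, then 30 min room temperature | Measured by: Fluo-8 calcium-sensitive fluorescence | Read-out basis: % inhibition of agonist calcium response | Replicates: n of 1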
TAAR1 ag – human TAAR1 agonism. CHO RD-HGA16 TAAR1, Fluo-8 calcium fluorescence; vehicle wells 0%, saturating PEA agonist 100%. Q96RJ0. 360,000 compounds, 0.99% hits. activation, % at 3 µM. AID 624467;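 active = activation above the mean activation of all test compounds in the run plus 3 SD, cut at about 38% in these data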
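System: CHO RD-HGA16 cells carrying human TAAR1 plus Gα16; Incubation: 17-24 h seeding, 75 min 37 °C dye, 30 min RT; Measured by: Fluo-8 fluorescence, 5 s baseline then 140 s kinetic read; Control set: DMSO and PEA EC100; Replication: single well for each compound.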
GPR7 antag – antagonists of human GPR7 (neuropeptides B/W receptor 1); GPR7-expressing cells, fluorescence antagonist assay; inhibition, % at 4.4 µM; 290,000 compounds, 1.1% hits; AID 1861; in the data active = inhibition above about 16%, passing the limit was not always enough;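 also: cells stimulated with the agonist NPW; 0% = agonist with vehicle and 100% = vehicle without agonist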
Target sequence (P48145 whole entry, looked up): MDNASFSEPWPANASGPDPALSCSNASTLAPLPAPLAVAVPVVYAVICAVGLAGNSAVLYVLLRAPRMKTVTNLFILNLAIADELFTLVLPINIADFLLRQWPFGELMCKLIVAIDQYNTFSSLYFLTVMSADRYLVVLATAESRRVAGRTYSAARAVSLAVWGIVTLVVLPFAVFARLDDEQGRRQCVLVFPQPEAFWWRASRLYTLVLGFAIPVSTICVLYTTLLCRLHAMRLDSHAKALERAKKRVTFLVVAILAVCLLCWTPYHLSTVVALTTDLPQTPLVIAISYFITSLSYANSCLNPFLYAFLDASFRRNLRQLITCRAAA
OX1R antag-2 – human HCRTR1 antagonism | O43613 | CHO/OX1R cells, Fluo-8 calcium fluorescence, orexin A | inhibition, % at 5 µM | 330,000 compounds, 0.43% hits | AID 434989;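 active = inhibition above its plate's threshold, mean inhibition of all tested compounds on the plate plus 3 SD, cut at about 37% in these data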;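 also: 0% = orexin A challenge wells and 100% = SB-334867-A antagonist wells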
CHO parental Ca – counter-screen for OX1R antagonists: effect in parental CHO cells; parental CHO-K1, ATP-induced calcium, Fluo-8 fluorescence; inhibition, % at 5.6 µM; 330,000 compounds, 0.63% hits; AID 463079;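 active = inhibition above that plate's mean sample inhibition plus 3 SD, cut at about 26% in these data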;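 also: 0% = ATP-challenged DMSO wells and 100% = DMSO wells without ATP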
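material = parental CHO cells | also added = ATP as calcium-mobilizing challenge | dosing = single point at 5.6 µM | detection = intracellular calcium via Fluo-8 no-wash fluorescent dye | read-out = % inhibition | benchmarks = low control ATP plus DMSO, high control DMSO only | repeats = one well per compound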
* = called active by the depositor; nt = no result shown.

SMILES | OX1R antag-1 | TAAR1 antagonist | TAAR1 ag | GPR7 antag | OX1R antag-2 | CHO parental Ca
O=C(CNC(=O)c1ccccc1)OCc1nnc(-c2ccccc2)o1 | 7 | 16 | 0 | nt | -27 | 13
O=S1(=O)N[C@H](Cc2ccccc2)COc2cccc(N3CCN(Cc4ccccc4F)CC3)c21 | nt | 18 | 3 | nt | nt | nt
CCc1ccc(NC(=O)[C@H](NC(=O)[C@@H]2Cc3ccccc3CN2)c2ccccc2)cc1 | 2 | -1 | 17 | 9 | -1 | -28
COc1ccc(CNCc2cc3c(cc2[N+](=O)[O-])OCO3)cc1 | 44* | -11 | 0 | 8 | -14 | -18
Cc1c(N=C2N=C(NC(=O)NC(C)(C)C)c3ccccc32)c(=O)n(-c2ccccc2)n1C | 25 | 16 | 7 | 6 | -17 | -8
COc1cccc(CC(=O)NCC2CCN(C(=O)C(=O)c3cccs3)CC2)c1 | nt | 1 | 0 | nt | nt | nt
CC(=O)C1=CCN(C)CC1 | nt | -8 | 1 | nt | nt | nt
Cc1cc([N+](=O)[O-])nn1CC(=O)NC(C)c1ccccc1 (configuration not stated) | 12 | -14 | 4 | -7 | -7 | -16
COc1cccc(N2CCN(CC(=O)Nc3ccccc3C(=O)NCCc3ccccc3)CC2)c1 | 4 | 53* | 30 | nt | 0 | -27
O=c1[nH]c2ccccc2nc1-c1c[nH]c2ccccc12 | 62* | 12 | -1 | 12 | 22 | -19
O=C(Nc1cccnc1)Nc1ccc(F)c(Cl)c1 | 7 | 6 | 51* | -1 | 12 | -2
O=C1/C(=N\S(=O)(=O)c2cccs2)C([n+]2cccc(Cc3ccccc3)c2)=C([O-])c2ccccc21 | 48* | nt | nt | -7 | 33 | 51*
O=C(NN=Cc1ccc([N+](=O)[O-])cc1)c1ccncc1 | nt | -14 | 0 | nt | nt | nt
Cc1ccccc1-c1cc(C(=O)N/N=C/c2cccnc2)c2ccccc2n1 | nt | 0 | 0 | -7 | nt | nt
O=C(CCC(=O)N1CCSc2ccccc21)Nc1cccc(F)c1 | -1 | 6 | 7 | -1 | -12 | -1
CCN1/C(=C/c2sc(-c3ccccc3C)c[n+]2C)Sc2ccccc21 | nt | 19 | 8 | 47* | nt | nt
CCC(=O)N1CC2(CC(c3cccc([N+](=O)[O-])c3)=NO2)C[C@H]1C(=O)NCC(N)=O (some centres not stated) | 66* | -5 | 10 | 1 | 0 | -5
C/C(=N\NC(=O)c1ccc(-c2ccccc2)cc1)C1C(=O)c2ccccc2C1=O | 64 | -18 | 8 | 1 | -9 | 8
Clc1ccc(CCNc2ncnc3c2nnn3Cc2ccccc2)cc1 | 6 | -32 | 38* | 9 | -25 | -17
Cc1ccc2nc(N(CCCN(C)C)C(=O)c3ccc4c(c3)CCCC4)sc2c1 | -1 | 20 | 38* | 9 | -4 | 0
O=[N+]([O-])c1ccc(-c2nnc(-c3ccccc3)c(NCCCO)n2)cc1 | 38* | -13 | 0 | -11 | -3 | 1
COc1cc(OC)c(-c2c3cc(O)c(=O)cc-3oc3cc(O)c(O)cc23)cc1OC | 17 | 71* | 367* | -4 | 105* | 74*
Cc1c(NC(=O)c2ccc(=O)oc2)c(=O)n(-c2ccccc2)n1C | 76* | 9 | 1 | -14 | -11 | -5
CCC(CO)Oc1cc(NCc2ccc(C)cc2)c2ncn(C(C)C)c2c1 (configuration not stated) | 16 | -5 | 6 | nt | -32 | -28
Cc1[nH]n(-c2ccc(Br)cc2)c(=O)c1/C=N/NC(=O)c1ccccc1 | nt | -10 | 3 | -4 | nt | nt
COc1cccc(NC(=S)N2CCN(S(C)(=O)=O)CC2)c1 | nt | -7 | 4 | 0 | nt | nt
CN1OC[C@@H]2CN(C(=O)CCc3ccccc3)[C@H](c3ccc(-n4ccnc4)cc3)C[C@@H]21 | nt | -9 | 2 | nt | nt | nt
COc1ccccc1C(=O)Nc1nnc(-c2ccc3c(c2)CCCC3)o1 | 68* | -11 | -1 | -5 | -18 | -4

Assay outcomes as filed in PubChem BioAssay.
